Measurements: ChEMBL document CHEMBL2417388, “Design and synthesis of (4E)-4-(4-substitutedbenzylideneamino)-3-substituted-2,3-dihydro-2-thioxothiazole-5-carbonitrile as novel A2A receptor antagonists” (Bioorg Med Chem, 2013)
pKi: −log10 of the molar value. Calls of active or inactive are those of the source. The rule behind the calls is not given here.

Tests used:
HEK293 = assay: Selectivity ratio of Ki for human A1 receptor expressed in HEK293 cell membranes to Ki for human A2A receptor expressed in HEK293 cell membranes; assay type: cell-based
Adenosine receptor A1 = biological target: T1, Adenosine receptor A1 (Homo sapiens, UniProt P30542); assay: Displacement of [3H]DPCPX from human A1 receptor expressed in HEK293 cell membranes after 60 mins by scintillation counting
T1 sequence (P30542 whole entry): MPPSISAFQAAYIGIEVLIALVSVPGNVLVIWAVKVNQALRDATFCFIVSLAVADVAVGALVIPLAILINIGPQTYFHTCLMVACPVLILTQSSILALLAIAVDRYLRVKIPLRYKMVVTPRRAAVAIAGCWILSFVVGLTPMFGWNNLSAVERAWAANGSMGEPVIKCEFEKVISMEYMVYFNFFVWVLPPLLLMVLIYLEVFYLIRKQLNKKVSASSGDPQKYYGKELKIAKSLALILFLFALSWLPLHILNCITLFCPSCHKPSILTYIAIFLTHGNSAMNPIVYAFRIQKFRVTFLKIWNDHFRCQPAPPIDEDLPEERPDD

Adenosine receptor A2a = Adenosine receptor A2a (Homo sapiens, UniProt P29274); assay: Displacement of [3H]ZM241385 from human A2A receptor expressed in HEK293 cell membranes after 60 mins by scintillation counting
Mus musculus [1] = assay: Inhibition of haloperidol-induced catalepsy in Swiss albino mouse at 10 mg/kg, ip administered 30 mins prior haloperidol challenge measured after 120 mins; assay type: functional, organism-based; parameters: dose 10 mg/kg
In short: (§1)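 Adult male Swiss albino mice (4–6 weeks, 20–30 g), four per group. Compound given ip at 5–20 mg/kg, with 1% acacia in saline as vehicle control. […] Catalepsy scored over time up to 120 min. Mean ± SEM, n = 4, one-way ANOVA and Kruskal–Wallis test.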

Mus musculus [2] = assay: Inhibition of haloperidol-induced catalepsy in Swiss albino mouse at 5 to 20 mg/kg, ip administered 30 mins prior haloperidol challenge measured after 120 mins; assay type: functional, organism-based; in short: as §1

Sequence of Adenosine receptor A2a (P29274 whole entry): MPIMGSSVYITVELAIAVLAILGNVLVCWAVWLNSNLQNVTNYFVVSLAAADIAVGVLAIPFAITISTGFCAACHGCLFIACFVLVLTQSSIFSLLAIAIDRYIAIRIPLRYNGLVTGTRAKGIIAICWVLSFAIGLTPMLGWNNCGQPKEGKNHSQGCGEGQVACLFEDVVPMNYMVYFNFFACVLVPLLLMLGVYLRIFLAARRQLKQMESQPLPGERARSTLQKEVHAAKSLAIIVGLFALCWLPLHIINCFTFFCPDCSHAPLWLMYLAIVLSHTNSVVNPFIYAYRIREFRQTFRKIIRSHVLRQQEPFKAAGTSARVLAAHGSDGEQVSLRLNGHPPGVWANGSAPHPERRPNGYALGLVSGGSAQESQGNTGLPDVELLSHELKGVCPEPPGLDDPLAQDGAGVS

Row | SMILES | pKi (Adenosine receptor A1) | pKi (Adenosine receptor A2a) | Ratio Ki (HEK293) | inhibition (Mus musculus [1]) | inhibition (Mus musculus [2])
1 | CCCn1c(/N=C/c2ccc(Cl)cc2)c(C#N)sc1=S |  |  | 0.042 |  | 
2 | CCCCn1c(/N=C/c2ccc(Cl)cc2)c(C#N)sc1=S |  |  | 2570 |  | 
3 | N#Cc1sc(=S)n(-c2ccccc2)c1/N=C/c1ccc(Cl)cc1 |  |  | 2950 |  | 
4 | CCCn1c(/N=C/c2ccc(F)cc2)c(C#N)sc1=S |  |  | 3390 |  | 
5 | N#Cc1sc(=S)n(-c2ccccc2)c1/N=C/c1ccc(F)cc1 | 12.20 | 11.33 | 0.13 |  | 
6 | N#Cc1sc(=S)n(-c2ccccc2)c1/N=C/c1ccc(Br)cc1 |  |  |  | Active | Active
7 | CCCCn1c(/N=C/c2ccc(Br)cc2)c(C#N)sc1=S |  |  | 0.013 |  | 
8 | Nc1nc2c(cnn2CCc2ccccc2)c2nc(-c3ccco3)nn12 |  |  |  | Active | Active

Now from value to molecule, other results behind:

Row | pKi (Adenosine receptor A1) | pKi (Adenosine receptor A2a) | SMILES | Ratio Ki (HEK293) | inhibition (Mus musculus [1]) | inhibition (Mus musculus [2])
9 | 12.13 |  | CCn1c(/N=C/c2ccc(Br)cc2)c(C#N)sc1=S | 0.074 |  | 
10 | 7.78 | 10.57 | CCCCn1c(/N=C/c2ccc(F)cc2)c(C#N)sc1=S | 619 |  | 
11 | 6.05 | 8.58 | N#Cc1sc(=S)n(CCc2ccccc2)c1/N=C/c1ccc(F)cc1 | 337 |  | 
12 | 9.60 | 10.17 | N#Cc1sc(=S)n(CCc2ccccc2)c1/N=C/c1ccc(Br)cc1 | 3.73 |  | 
13 | 7.70 | 8.84 | CCn1c(/N=C/c2ccc(Cl)cc2)c(C#N)sc1=S | 13.8 |  | 
14 | 12.23 |  | CCn1c(/N=C/c2ccc(F)cc2)c(C#N)sc1=S | 5.3e-05 |  | 
15 | 6.22 | 8.74 | CCCn1c(/N=C/c2ccc(Br)cc2)c(C#N)sc1=S | 337 |  | 
